From ChEMBL document CHEMBL4138271, “Crystal Structures and Human Leukemia Cell Apoptosis Inducible Activities of Parthenolide Analogues Isolated from Piptocoma rufescens” (J Nat Prod, 2018)
pIC50: −log10 of the molar value. Activity calls are given as the source filed them. The calls are words filed in the database; no cut-off is given here.

Key:
[1] = tested on: EOL1; assay: Induction of apoptosis in human EOL-1 cells assessed as necrotic cells at 0.59 uM after 24 hrs by Annexin-V FITC/7-AAD staining based flow cytometric method (reference value: 0.032%); assay type: functional
[2] = tested on: EOL1; assay: Induction of apoptosis in human EOL-1 cells assessed as necrotic cells at 1.8 uM after 24 hrs by Annexin-V FITC/7-AAD staining based flow cytometric method (reference value: 0.032%); assay type: functional
[3] = tested on: EOL1; assay: Induction of apoptosis in human EOL-1 cells assessed as late apoptotic cells at 0.26 uM after 24 hrs by Annexin-V FITC/7-AAD staining based flow cytometric method (reference value: 0.535%); assay type: functional
[4] = tested on: EOL1; assay: Induction of apoptosis in human EOL-1 cells assessed as necrotic cells at 0.26 uM after 24 hrs by Annexin-V FITC/7-AAD staining based flow cytometric method (reference value: 0.032%); assay type: functional
[5] = tested on: MOLM-13; assay: Cytotoxicity against human MOLM13 cells after 72 hrs by MTS assay; assay type: functional, cell-based; conditions: MOLM-13, 72 h
[6] = tested on: EOL1; assay: Induction of apoptosis in human EOL-1 cells assessed as caspase-3 activation at 10 uM after 72 hrs by immunoblotting analysis; assay type: functional, cell-based
In short: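 EOL-1 cells (RPMI 1640, 10% FBS, 37 °C, 5% CO2) exposed 72 h; compounds at 10 μM, PKC412 at 10 nM. Harvested, PBS-washed, lysed in hypertonic NP-40 buffer with protease/phosphatase inhibitors; SDS-PAGE, PVDF transfer, rabbit monoclonal cleaved caspase-3 (Asp175) antibody 12 h, secondary 1 h, chemiluminescent detection; β-actin loading control. Representative blots of three independent experiments.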

[7] = tested on: MOLM-13; assay: Induction of apoptosis in human MOLM13 cells assessed as early apoptotic cells at 0.59 uM after 24 hrs by Annexin-V FITC/7-AAD staining based flow cytometric method (reference value: 11.8%); assay type: functional
[8] = tested on: MOLM-13; assay: Induction of apoptosis in human MOLM13 cells assessed as live cells at 0.59 uM after 24 hrs by Annexin-V FITC/7-AAD staining based flow cytometric method (reference value: 86.8%); assay type: functional
[9] = tested on: MOLM-13; assay: Induction of apoptosis in human MOLM13 cells assessed as early apoptotic cells at 0.26 uM after 24 hrs by Annexin-V FITC/7-AAD staining based flow cytometric method (reference value: 11.8%); assay type: functional
[10] = tested on: MOLM-13; assay: Induction of apoptosis in human MOLM13 cells assessed as necrotic cells at 0.26 uM after 24 hrs by Annexin-V FITC/7-AAD staining based flow cytometric method (reference value: 0%); assay type: functional
[11] = tested on: EOL1; assay: Cytotoxicity against human EOL-1 cells after 72 hrs by MTS assay; assay type: functional, cell-based; conditions: EOL1, 72 h
[12] = biological target: Transcription factor p65 (Homo sapiens) (UniProt Q04206); assay: Inhibition of NFkappaB p65 in human MOLM13 cells at 10 uM after 72 hrs by immunoblotting method; assay type: cell-based
Chain of Transcription factor p65 (Homo sapiens) (Q04206 whole entry): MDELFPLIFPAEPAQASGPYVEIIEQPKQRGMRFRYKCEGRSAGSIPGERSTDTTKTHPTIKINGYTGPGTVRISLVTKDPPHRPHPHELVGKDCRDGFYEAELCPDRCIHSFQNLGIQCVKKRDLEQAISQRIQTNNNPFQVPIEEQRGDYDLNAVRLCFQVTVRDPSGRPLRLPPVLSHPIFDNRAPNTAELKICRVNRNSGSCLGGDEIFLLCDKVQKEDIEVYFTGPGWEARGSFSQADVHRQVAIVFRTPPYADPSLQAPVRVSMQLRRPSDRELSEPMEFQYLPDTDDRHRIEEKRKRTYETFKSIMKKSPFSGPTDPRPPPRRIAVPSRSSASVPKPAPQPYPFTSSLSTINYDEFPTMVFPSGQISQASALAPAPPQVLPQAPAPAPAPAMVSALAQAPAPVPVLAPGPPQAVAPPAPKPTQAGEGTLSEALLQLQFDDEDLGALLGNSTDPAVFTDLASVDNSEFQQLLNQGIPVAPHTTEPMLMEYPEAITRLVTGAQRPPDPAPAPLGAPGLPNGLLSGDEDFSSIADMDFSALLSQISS
In short: (§1)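 MOLM-13 or EOL-1 cells treated 72 h at 10 μM. Cells washed in ice-cold PBS and lysed in hypertonic NP-40 buffer (10 mM HEPES pH 7.5, 0.5 M NaCl) with protease/phosphatase inhibitors. Protein measured by BCA; SDS-PAGE onto PVDF. Probed 12 h with rabbit monoclonal NF-κB-p65 antibody, goat β-actin as loading control, then chemiluminescence. Blots representative of three independent experiments.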

[13] = tested on: MOLM-13; assay: Synergistic antileukemic activity against human MOLM13 cells assessed as concentration required for <= 75% cell survival after 72 hrs in presence of midostaurin by CellTiter 96 AQueous One solution cell proliferation assay; assay type: functional
[14] = tested on: EOL1; assay: Induction of apoptosis in human EOL-1 cells assessed as early apoptotic cells at 0.26 uM after 24 hrs by Annexin-V FITC/7-AAD staining based flow cytometric method (reference value: 1.94%); assay type: functional
[15] = biological target: Transcription factor p65 (Homo sapiens) (UniProt Q04206); assay: Inhibition of NFkappaB p65 in human EOL-1 cells at 10 uM after 72 hrs by immunoblotting method; assay type: cell-based; in short: as §1
[16] = tested on: MOLM-13; assay: Induction of apoptosis in human MOLM13 cells assessed as live cells at 1.8 uM after 24 hrs by Annexin-V FITC/7-AAD staining based flow cytometric method (reference value: 86.8%); assay type: functional
[17] = tested on: EOL1; assay: Synergistic antileukemic activity against human EOL-1 cells assessed as concentration required for <= 75% cell survival after 72 hrs in presence of midostaurin by CellTiter 96 AQueous One solution cell proliferation assay; assay type: functional
[18] = tested on: EOL1; assay: Induction of apoptosis in human EOL-1 cells assessed as early apoptotic cells at 1.8 uM after 24 hrs by Annexin-V FITC/7-AAD staining based flow cytometric method (reference value: 1.94%); assay type: functional
[19] = tested on: EOL1; assay: Induction of apoptosis in human EOL-1 cells assessed as early apoptotic cells at 0.59 uM after 24 hrs by Annexin-V FITC/7-AAD staining based flow cytometric method (reference value: 1.94%); assay type: functional
[20] = tested on: EOL1; assay: Induction of apoptosis in human EOL-1 cells assessed as late apoptotic cells at 0.59 uM after 24 hrs by Annexin-V FITC/7-AAD staining based flow cytometric method (reference value: 0.535%); assay type: functional
[21] = tested on: MOLM-13; assay: Induction of apoptosis in human MOLM13 cells assessed as necrotic cells at 1.8 uM after 24 hrs by Annexin-V FITC/7-AAD staining based flow cytometric method (reference value: 0%); assay type: functional
[22] = tested on: EOL1; assay: Induction of apoptosis in human EOL-1 cells assessed as live cells at 0.59 uM after 24 hrs by Annexin-V FITC/7-AAD staining based flow cytometric method (reference value: 97.5%); assay type: functional
[23] = tested on: MOLM-13; assay: Induction of apoptosis in human MOLM13 cells assessed as live cells at 0.26 uM after 24 hrs by Annexin-V FITC/7-AAD staining based flow cytometric method (reference value: 86.8%); assay type: functional
[24] = tested on: MOLM-13; assay: Induction of apoptosis in human MOLM13 cells assessed as early apoptotic cells at 1.8 uM after 24 hrs by Annexin-V FITC/7-AAD staining based flow cytometric method (reference value: 11.8%); assay type: functional
[25] = tested on: EOL1; assay: Induction of apoptosis in human EOL-1 cells assessed as late apoptotic cells at 1.8 uM after 24 hrs by Annexin-V FITC/7-AAD staining based flow cytometric method (reference value: 0.535%); assay type: functional
[26] = tested on: MOLM-13; assay: Induction of apoptosis in human MOLM13 cells assessed as late apoptotic cells at 0.26 uM after 24 hrs by Annexin-V FITC/7-AAD staining based flow cytometric method (reference value: 1.43%); assay type: functional
[27] = tested on: MOLM-13; assay: Induction of apoptosis in human MOLM13 cells assessed as caspase-3 activation at 10 uM after 72 hrs by immunoblotting analysis; assay type: functional, cell-based
In short: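 MOLM-13 cells treated 72 h with test compounds at 10 μM or PKC412 at 10 nM. Cells washed in ice-cold PBS, lysed at 10^8 cells/mL in NP-40 hypertonic buffer (pH 7.5) with protease/phosphatase inhibitors, then run on SDS-PAGE and PVDF. Blots probed 12 h with rabbit monoclonal cleaved caspase-3 (Asp175), β-actin as loading control. Representative of three independent experiments.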

[28] = tested on: EOL1; assay: Induction of apoptosis in human EOL-1 cells assessed as live cells at 0.26 uM after 24 hrs by Annexin-V FITC/7-AAD staining based flow cytometric method (reference value: 97.5%); assay type: functional
[29] = tested on: MOLM-13; assay: Induction of apoptosis in human MOLM13 cells assessed as late apoptotic cells at 0.59 uM after 24 hrs by Annexin-V FITC/7-AAD staining based flow cytometric method (reference value: 1.43%); assay type: functional
[30] = tested on: EOL1; assay: Induction of apoptosis in human EOL-1 cells assessed as live cells at 1.8 uM after 24 hrs by Annexin-V FITC/7-AAD staining based flow cytometric method (reference value: 97.5%); assay type: functional
[31] = tested on: HT-29; assay: Cytotoxicity against human HT-29 cells after 72 hrs by MTS assay; assay type: functional, cell-based; conditions: HT-29, 72 h
[32] = tested on: MOLM-13; assay: Induction of apoptosis in human MOLM13 cells assessed as necrotic cells at 0.59 uM after 24 hrs by Annexin-V FITC/7-AAD staining based flow cytometric method (reference value: 0%); assay type: functional
[33] = tested on: MOLM-13; assay: Induction of apoptosis in human MOLM13 cells assessed as late apoptotic cells at 1.8 uM after 24 hrs by Annexin-V FITC/7-AAD staining based flow cytometric method (reference value: 1.43%); assay type: functional

SMILES: C=C(C)C(=O)O[C@H]1C[C@@]2(C)OC(=CC2=O)/C(C)=C\[C@H]2OC(=O)C(=C)[C@H]12
- Activity [1]: 0.301%
- Activity [2]: 4.7%
- Activity [3]: 0.568%
- Activity [4]: 0.032%
- pIC50 [5]: 5.96
- Activity [6]: Active
- Activity [7]: 10.9%
- Activity [8]: 86.5%
- Activity [9]: 6.62%
- Activity [10]: 0.08%
- pIC50 [11]: 6.00
- inhibition [12]: Active
- Activity [13]: 0.44 µM
- Activity [14]: 1.9%
- inhibition [15]: Active
- Activity [16]: 1.66%
- Activity [17]: 0.59 µM
- Activity [18]: 0.24%
- Activity [19]: 2.66%
- Activity [20]: 4.42%
- Activity [21]: 9.96%
- Activity [22]: 92.6%
- Activity [23]: 92.3%
- Activity [24]: 1.25%
- Activity [25]: 69.1%
- Activity [26]: 0.097%
- Activity [27]: Active
- Activity [28]: 97.5%
- Activity [29]: 2.42%
- Activity [30]: 25.9%
- pIC50 [31]: 6.59
- Activity [32]: 0.214%
- Activity [33]: 87.1%
